# Experimental data: ChEMBL document CHEMBL5058577, “EUbOPEN Chemogenomics Library 2 (Multiplex)” (2022)
# System: HEK-293T
# Experiment: Multiplex assay against HEK293T
# Format: toxicity, cell-based
# Conditions: human
# Method in brief: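 On a CQ1 microscope at 37°C and 5% CO2, live cells were imaged after compound addition. They had been stained at seeding with Hoechst33342, BioTracker Green Microtubule Cytoskeleton Dye, MitoTracker Red and Annexin V Alexa Fluor 680. CellPathfinder machine-learning gating assigned cells to Hoechst high-intensity objects or normal cells, normal cells to healthy, pyknosed or fragmented nuclei, and pyknosed cells to mitotic or apoptotic. Tubulin, mitochondrial-mass and membrane-permeability phenotypes are per cents of healthy-nucleus cells.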
# [1] = 12 h, 1 µM, compound concentration 1 uM, replicate 1
# [2] = 12 h, 1 µM, compound concentration 1 uM, replicate 2
# [3] = 12 h, 10 µM, compound concentration 10 uM, replicate 1
# [4] = 12 h, 10 µM, compound concentration 10 uM, replicate 2
# [5] = 24 h, 1 µM, compound concentration 1 uM, replicate 1
# [6] = 24 h, 1 µM, compound concentration 1 uM, replicate 2
# [7] = 24 h, 10 µM, compound concentration 10 uM, replicate 1
# [8] = 24 h, 10 µM, compound concentration 10 uM, replicate 2
# [9] = 48 h, 1 µM, compound concentration 1 uM, replicate 1
# [10] = 48 h, 1 µM, compound concentration 1 uM, replicate 2
# [11] = 48 h, 10 µM, compound concentration 10 uM, replicate 1
# [12] = 48 h, 10 µM, compound concentration 10 uM, replicate 2
smiles,measurement,setting,value
COc1ccccc1N1CCN(C[C@@H](C(=O)NC(C)(C)C)c2ccccc2)CC1.Cl.Cl,Population Apoptotic (%),[1],24%
same,Population Fragmented Nuclei (%),[1],7%
same,Population Healthy Nuclei (%),[1],77%
same,Population Hoechst High Intensity Objects (%),[1],7%
same,Population Membrane Permeable-Phenotype (%),[1],0%
same,Population Mitochondria Different-Phenotype (%),[1],48%
same,Population Mitotic Cells (%),[1],75%
same,Population Normal (%),[1],92%
same,Population Pyknosed Nuclei (%),[1],14%
same,Population Tubulin-Different-Phenotype (%),[1],47%
same,Total Cell Count,[1],434
same,Population Apoptotic (%),[2],42%
same,Population Fragmented Nuclei (%),[2],4%
same,Population Healthy Nuclei (%),[2],76%
same,Population Hoechst High Intensity Objects (%),[2],6%
same,Population Mitochondria Different-Phenotype (%),[2],77%
same,Population Mitotic Cells (%),[2],57%
same,Population Normal (%),[2],93%
same,Population Pyknosed Nuclei (%),[2],19%
same,Population Tubulin-Different-Phenotype (%),[2],35%
same,Total Cell Count,[2],300
same,Population Apoptotic (%),[3],62%
same,Population Fragmented Nuclei (%),[3],7%
same,Population Healthy Nuclei (%),[3],69%
same,Population Hoechst High Intensity Objects (%),[3],7%
same,Population Membrane Permeable-Phenotype (%),[3],0%
same,Population Mitochondria Different-Phenotype (%),[3],88%
same,Population Mitotic Cells (%),[3],37%
same,Population Normal (%),[3],92%
same,Population Pyknosed Nuclei (%),[3],23%
same,Population Tubulin-Different-Phenotype (%),[3],74%
same,Total Cell Count,[3],333
same,Population Apoptotic (%),[4],58%
same,Population Fragmented Nuclei (%),[4],5%
same,Population Hoechst High Intensity Objects (%),[4],16%
same,Population Mitochondria Different-Phenotype (%),[4],79%
same,Population Mitotic Cells (%),[4],41%
same,Population Normal (%),[4],83%
same,Population Pyknosed Nuclei (%),[4],25%
same,Population Tubulin-Different-Phenotype (%),[4],59%
same,Total Cell Count,[4],231
same,Population Apoptotic (%),[5],19%
same,Population Fragmented Nuclei (%),[5],8%
same,Population Healthy Nuclei (%),[5],81%
same,Population Hoechst High Intensity Objects (%),[5],4%
same,Population Membrane Permeable-Phenotype (%),[5],0%
same,Population Mitochondria Different-Phenotype (%),[5],31%
same,Population Mitotic Cells (%),[5],80%
same,Population Normal (%),[5],95%
same,Population Pyknosed Nuclei (%),[5],9%
same,Population Tubulin-Different-Phenotype (%),[5],29%
same,Total Cell Count,[5],563
same,Population Apoptotic (%),[6],34%
same,Population Fragmented Nuclei (%),[6],11%
same,Population Healthy Nuclei (%),[6],76%
same,Population Hoechst High Intensity Objects (%),[6],6%
same,Population Mitochondria Different-Phenotype (%),[6],54%
same,Population Mitotic Cells (%),[6],65%
same,Population Normal (%),[6],93%
same,Population Pyknosed Nuclei (%),[6],11%
same,Population Tubulin-Different-Phenotype (%),[6],28%
same,Total Cell Count,[6],387
same,Population Apoptotic (%),[7],45%
same,Population Fragmented Nuclei (%),[7],8%
same,Population Healthy Nuclei (%),[7],68%
same,Population Hoechst High Intensity Objects (%),[7],7%
same,Population Membrane Permeable-Phenotype (%),[7],0%
same,Population Mitochondria Different-Phenotype (%),[7],77%
same,Population Mitotic Cells (%),[7],54%
same,Population Normal (%),[7],92%
same,Population Pyknosed Nuclei (%),[7],23%
same,Population Tubulin-Different-Phenotype (%),[7],61%
same,Total Cell Count,[7],377
same,Population Apoptotic (%),[8],66%
same,Population Healthy Nuclei (%),[8],76%
same,Population Hoechst High Intensity Objects (%),[8],14%
same,Population Mitochondria Different-Phenotype (%),[8],73%
same,Population Mitotic Cells (%),[8],33%
same,Population Normal (%),[8],85%
same,Population Pyknosed Nuclei (%),[8],15%
same,Population Tubulin-Different-Phenotype (%),[8],48%
same,Total Cell Count,[8],251
same,Population Apoptotic (%),[9],22%
same,Population Fragmented Nuclei (%),[9],13%
same,Population Healthy Nuclei (%),[9],78%
same,Population Hoechst High Intensity Objects (%),[9],2%
same,Population Membrane Permeable-Phenotype (%),[9],1%
same,Population Mitochondria Different-Phenotype (%),[9],19%
same,Population Mitotic Cells (%),[9],77%
same,Population Normal (%),[9],97%
same,Population Pyknosed Nuclei (%),[9],8%
same,Population Tubulin-Different-Phenotype (%),[9],18%
same,Total Cell Count,[9],908
same,Population Apoptotic (%),[10],38%
same,Population Fragmented Nuclei (%),[10],10%
same,Population Healthy Nuclei (%),[10],80%
same,Population Hoechst High Intensity Objects (%),[10],6%
same,Population Membrane Permeable-Phenotype (%),[10],0%
same,Population Mitochondria Different-Phenotype (%),[10],37%
same,Population Mitotic Cells (%),[10],61%
same,Population Normal (%),[10],93%
same,Population Pyknosed Nuclei (%),[10],9%
same,Population Tubulin-Different-Phenotype (%),[10],20%
same,Total Cell Count,[10],480
same,Population Apoptotic (%),[11],50%
same,Population Fragmented Nuclei (%),[11],14%
same,Population Healthy Nuclei (%),[11],72%
same,Population Hoechst High Intensity Objects (%),[11],6%
same,Population Membrane Permeable-Phenotype (%),[11],0%
same,Population Mitochondria Different-Phenotype (%),[11],59%
same,Population Mitotic Cells (%),[11],49%
same,Population Normal (%),[11],93%
same,Population Pyknosed Nuclei (%),[11],13%
same,Population Tubulin-Different-Phenotype (%),[11],44%
same,Total Cell Count,[11],467
same,Population Apoptotic (%),[12],62%
same,Population Fragmented Nuclei (%),[12],10%
same,Population Healthy Nuclei (%),[12],76%
same,Population Hoechst High Intensity Objects (%),[12],5%
same,Population Mitochondria Different-Phenotype (%),[12],58%
same,Population Mitotic Cells (%),[12],37%
same,Population Normal (%),[12],94%
same,Population Tubulin-Different-Phenotype (%),[12],36%
same,Total Cell Count,[12],375
